Data set [1] deals with Staphylococcus aureus. The data set is described as follows: Antibacterial activity against methicillin-resistant Staphylococcus aureus ATCC 43300 after 12 to 14 hrs by double dilution method. It counts as functional. In outline:
(§1)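 Broth double-dilution MIC per NCCLS. Bacteria at 1×10^6 CFU/mL in Luria-Bertani medium. Compounds dissolved in DMSO as stock, then diluted in medium to 200, 100, 50, 25, 12.5, 6.25 and 3.125 nmol/mL (DMSO <0.5%); some also tested at 256–1 µg/mL. Incubated at 37 °C for 12–14 h. MIC read as lowest concentration giving visible growth inhibition.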

The nature of data set [2]: Thermal stability of the compound at 2 ug/ml at 65 degC after 6 hrs by UHPLC-ESI-MS/MS analysis. It counts as physicochemical. In outline: (§2)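 Sample held at 25 °C 0 h, 37 °C 6 h or 65 °C 6 h, then 5 µL injected on UHPLC coupled to ESI-QTOF MS/MS at 0.4 mL/min; sample 2 µg/mL with mobile phase A 10% acetonitrile (ampicillin sodium) or 1 µg/mL with 35% acetonitrile (test compound); residual parent compound monitored.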

A further data set deals with Bacillus cereus. Briefly: Antibacterial activity against Bacillus cereus CGMCC 1.1846 after 12 to 14 hrs by double dilution method. It counts as functional.
For data set [3], the system named is Ralstonia solanacearum. The data set is described as follows: Antibacterial activity against Ralstonia solanacearum CGMCC 1.12711 measured after 12 to 14 hrs by double dilution method. In kind it is functional. In outline: as §1
A short description of data set [4]: Thermal stability of the compound at 2 ug/ml at 37 degC after 6 hrs by UHPLC-ESI-MS/MS analysis. It counts as physicochemical. An outline of the steps:
as §2

The next data set has as its system Escherichia coli. The data set is described as follows: Antibacterial activity against Escherichia coli CGMCC 1.1636 after 12 to 14 hrs by double dilution method. In kind it is functional.
In a further data set the test system is Bacillus subtilis. Briefly: Antibacterial activity against Bacillus subtilis 769 after 12 to 14 hrs by double dilution method. In kind it is functional.
In data set [5] the test system is Staphylococcus aureus. The data set is described as follows: Antibacterial activity against Staphylococcus aureus CGMCC 1.8721 after 12 to 14 hrs by double dilution method. In kind it is functional.
The nature of data set [6]: Thermal stability of the compound at 1 ug/ml at 37 degC after 6 hrs by UHPLC-ESI-MS/MS analysis. In kind it is physicochemical. An outline of the steps: as §2
For data set [7], the system named is Ralstonia solanacearum. Briefly: Bactericidal activity against Ralstonia solanacearum CGMCC 1.12711 assessed as cell wall disintegration at 0.5 MIC after 1 hr by scanning electron microscopy analysis. In kind it is functional, organism-based.
In data set [8] the test system is Ralstonia solanacearum. Briefly: Bactericidal activity against Ralstonia solanacearum CGMCC 1.12711 assessed as cell shrinkage at 0.5 MIC after 1 hr by scanning electron microscopy analysis. In kind it is functional, organism-based.
The nature of data set [9]: Cytotoxicity against human L02 cells assessed as cell viability at 8 ug/ml by MTT assay. The settings on record: read-out: Activity. In kind it is cell-based. In outline: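 MTT viability assay on normal cells (MARC 145 monkey kidney, L02 human hepatocyte) exposed to 8 µg/mL; MTT in PBS then 4 h at 37 °C, 5% CO2; formazan dissolved in DMSO with 15 min shaking; absorbance at 540 nm; viability = treated/untreated absorbance × 100%.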
Background: Tetrazolium assays rely on reduction of a dye to a coloured formazan, in cell work by metabolically active cells.

For data set [10], the system named is Staphylococcus aureus. The data set is described as follows: Bactericidal activity against methicillin-resistant Staphylococcus aureus ATCC 43300 assessed as cell wall disintegration at 0.5 MIC after 1 hr by scanning electron microscopy analysis. In kind it is functional, organism-based.
Data set [11] relates to Staphylococcus aureus. The data set is described as follows: Bactericidal activity against methicillin-resistant Staphylococcus aureus ATCC 43300 assessed as cell shrinkage at 0.5 MIC after 1 hr by scanning electron microscopy analysis. It counts as functional, organism-based.
Data set [12] is described as follows: Cytotoxicity against […] MARC145 cells assessed as cell viability at 8 ug/ml by MTT assay. The following applies: chlorocebus aethiops, read-out: Activity. It counts as cell-based.
In data set [13] the test system is Ralstonia solanacearum. The data set is described as follows: Protection against Ralstonia solanacearum-induced infection in eggplant leaf at 8 ug/ml after 3 days relative to control. It counts as functional.
Data set [14] in a line: Thermal stability of the compound at 1 ug/ml at 65 degC after 6 hrs by UHPLC-ESI-MS/MS analysis. In kind it is physicochemical. In outline: as §2

The source made the active and inactive calls. No cut-off for these calls is given here.

For orientation: MIC means the least concentration at which growth counts as inhibited. A high value points to a less susceptible organism.

Regarding `CC1(C)S[C@@H]2[C@H](NC(=O)[C@H](N)c3ccccc3)C(=O)N2[C@H]1C(=O)[O-].[Na+]` [AMPICILLIN SODIUM], the MIC against Staphylococcus aureus [1] is 50 µM; against Bacillus cereus it was 200 µM; with Ralstonia solanacearum [3], 3.12 µM; with Escherichia coli it was 3.12 µM; in the data set on Bacillus subtilis, 1.56 µM; in the data set on Staphylococcus aureus [5], 3.12 µM. Besides, the Stability result in data set [2] and in data set [4] was “Unstable” throughout.

Regarding `COc1ccc2[nH]c3c(-c4ccc5c(c4)OCO5)[n+](Cc4ccc(C(F)(F)F)cc4)ccc3c2c1.[Br-]`, the MIC against Staphylococcus aureus [1] was determined as 12.5 µM; with Bacillus cereus it was 25 µM; against Ralstonia solanacearum [3], 25 µM; with Escherichia coli, 50 µM; in the data set on Bacillus subtilis, 25 µM; with Staphylococcus aureus [5] it was 25 µM. Further, the Stability result in [6] and in data set [14] was “Stable” throughout. The result in the data set on Ralstonia solanacearum [7], in the data set on Ralstonia solanacearum [8], with Staphylococcus aureus [10] and with Staphylococcus aureus [11] was Active. The figures for the viability at 8 ug/ml in [9] and in data set [12] were 84.6% and 103%, respectively. The same compound had an Activity in the data set with Ralstonia solanacearum [13] of 81.3%.
